Experimental data: ChEMBL document CHEMBL4480426, “Novel multi-target directed ligands based on annelated xanthine scaffold with aromatic substituents acting on adenosine receptor and monoamine oxidase B. Synthesis, in vitro and in silico studies” (Bioorg Med Chem, 2019)

molecular target: T1, Adenosine receptor A1 (Homo sapiens, UniProt P30542); experiment: Displacement of [3H]CCPA from recombinant human adenosine A1 receptor expressed in CHO cells; format: cell-based; conditions: not given
T1 sequence (P30542 whole entry): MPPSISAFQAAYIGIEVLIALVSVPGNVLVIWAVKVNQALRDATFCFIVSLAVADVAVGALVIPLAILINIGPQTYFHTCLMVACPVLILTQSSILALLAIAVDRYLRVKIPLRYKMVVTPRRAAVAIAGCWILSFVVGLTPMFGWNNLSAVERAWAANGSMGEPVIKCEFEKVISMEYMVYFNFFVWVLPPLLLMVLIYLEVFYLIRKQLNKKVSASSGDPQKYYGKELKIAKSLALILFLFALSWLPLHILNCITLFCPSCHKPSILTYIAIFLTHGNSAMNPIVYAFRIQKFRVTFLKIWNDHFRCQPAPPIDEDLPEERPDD

Compound	Ki
Cn1c(=O)c2c(nc3n2CCCCN3Cc2ccc(F)c(Br)c2)n(C)c1=O	> 1000 nM
Cn1c(=O)c2c(nc3n2CCCCN3Cc2cccc(Br)c2)n(C)c1=O	651 nM
Cn1c(=O)c2c(nc3n2CCCCN3Cc2ccc(Cl)cc2Cl)n(C)c1=O	> 1000 nM
Cn1c(=O)c2c(nc3n2CCCCN3Cc2ccc(Cl)cc2)n(C)c1=O	> 1000 nM
COc1ccccc1CN1CCCCn2c1nc1c2c(=O)n(C)c(=O)n1C	> 1000 nM
Cn1c(=O)c2c(nc3n2CCN3Cc2ccccc2Br)n(C)c1=O	> 1000 nM
Cn1c(=O)c2c(nc3n2CCCCN3Cc2ccccc2Br)n(C)c1=O	> 1000 nM

molecular target: T2, Adenosine receptor A1 (Homo sapiens) (UniProt P30542); experiment: Displacement of [3H]CCPA from recombinant human adenosine A1 receptor expressed in CHO cells at 1 uM relative to control; format: cell-based; conditions: not given
T2 sequence (whole entry): T1 sequence (P30542 whole entry)
Method in brief: (§1)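 Purchased membranes of CHO cells expressing human A1 ([3H]CCPA) or human A3 ([3H]PSB-11). A single high compound concentration is screened first; for potent compounds, full inhibition curves spanning 3 orders of magnitude. At least three independent experiments.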

Compound	inhibition
Cn1c(=O)c2c(nc3n2CCCCN3Cc2ccc(F)c(Br)c2)n(C)c1=O	23%
Cn1c(=O)c2c(nc3n2CCCCN3Cc2ccc(Cl)cc2Cl)n(C)c1=O	16%
Cn1c(=O)c2c(nc3n2CCCCN3Cc2ccc(Cl)cc2)n(C)c1=O	13%
COc1ccccc1CN1CCCCn2c1nc1c2c(=O)n(C)c(=O)n1C	13%
Cn1c(=O)c2c(nc3n2CCN3Cc2ccccc2Br)n(C)c1=O	24%
Cn1c(=O)c2c(nc3n2CCCCN3Cc2ccccc2Br)n(C)c1=O	21%

molecular target: Adenosine receptor A2a (Homo sapiens, UniProt P29274); experiment: Displacement of [3H]MSX2 from recombinant human adenosine A2a receptor expressed in HEK293 cells; format: cell-based; conditions: not given
Sequence (P29274 whole entry): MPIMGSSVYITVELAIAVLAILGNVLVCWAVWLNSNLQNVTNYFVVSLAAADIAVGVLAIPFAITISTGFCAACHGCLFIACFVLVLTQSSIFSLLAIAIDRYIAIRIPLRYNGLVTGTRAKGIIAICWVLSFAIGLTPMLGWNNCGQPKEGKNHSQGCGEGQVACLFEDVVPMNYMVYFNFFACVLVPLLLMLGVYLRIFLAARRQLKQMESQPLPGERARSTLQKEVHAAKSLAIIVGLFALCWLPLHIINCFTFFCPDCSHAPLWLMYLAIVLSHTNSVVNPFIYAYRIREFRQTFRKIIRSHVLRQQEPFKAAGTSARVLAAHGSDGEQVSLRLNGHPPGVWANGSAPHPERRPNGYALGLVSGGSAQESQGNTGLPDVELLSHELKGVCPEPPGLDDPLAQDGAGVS

Compound	Ki
Cn1c(=O)c2c(nc3n2CCCCN3Cc2ccc(F)c(Br)c2)n(C)c1=O	> 1000 nM
Cn1c(=O)c2c(nc3n2CCCCN3Cc2cccc(Br)c2)n(C)c1=O	> 1000 nM
Cn1c(=O)c2c(nc3n2CCCCN3Cc2ccc(Cl)cc2Cl)n(C)c1=O	1580 nM
Cn1c(=O)c2c(nc3n2CCCCN3Cc2ccc(Cl)cc2)n(C)c1=O	> 1000 nM
COc1ccccc1CN1CCCCn2c1nc1c2c(=O)n(C)c(=O)n1C	959 nM
Cn1c(=O)c2c(nc3n2CCN3Cc2ccccc2Br)n(C)c1=O	887 nM
Cn1c(=O)c2c(nc3n2CCCCN3Cc2ccccc2Br)n(C)c1=O	767 nM

molecular target: T3, Adenosine receptor A2b (Homo sapiens, UniProt P29275); experiment: Displacement of [3H]PSB603 from recombinant human adenosine A2b receptor expressed in HEK293 cells; format: cell-based; conditions: not given
T3 sequence (P29275 whole entry): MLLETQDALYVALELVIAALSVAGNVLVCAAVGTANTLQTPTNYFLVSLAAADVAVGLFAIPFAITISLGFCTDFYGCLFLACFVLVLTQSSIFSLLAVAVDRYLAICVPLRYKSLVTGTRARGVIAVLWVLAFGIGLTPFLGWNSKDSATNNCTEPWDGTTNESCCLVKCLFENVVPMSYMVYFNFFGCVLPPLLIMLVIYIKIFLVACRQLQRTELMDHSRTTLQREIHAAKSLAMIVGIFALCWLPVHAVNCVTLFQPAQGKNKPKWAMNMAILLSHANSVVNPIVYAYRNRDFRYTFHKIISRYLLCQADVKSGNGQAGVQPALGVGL

Compound	Ki
Cn1c(=O)c2c(nc3n2CCCCN3Cc2ccc(F)c(Br)c2)n(C)c1=O	> 1000 nM
Cn1c(=O)c2c(nc3n2CCCCN3Cc2cccc(Br)c2)n(C)c1=O	> 1000 nM
Cn1c(=O)c2c(nc3n2CCCCN3Cc2ccc(Cl)cc2Cl)n(C)c1=O	> 1000 nM
Cn1c(=O)c2c(nc3n2CCCCN3Cc2ccc(Cl)cc2)n(C)c1=O	> 1000 nM
COc1ccccc1CN1CCCCn2c1nc1c2c(=O)n(C)c(=O)n1C	> 1000 nM
Cn1c(=O)c2c(nc3n2CCN3Cc2ccccc2Br)n(C)c1=O	> 1000 nM
Cn1c(=O)c2c(nc3n2CCCCN3Cc2ccccc2Br)n(C)c1=O	> 1000 nM

molecular target: T4, Adenosine receptor A2b (Homo sapiens) (UniProt P29275); experiment: Displacement of [3H]PSB603 from recombinant human adenosine A2b receptor expressed in HEK293 cells at 1 uM relative to control; format: cell-based; conditions: not given
T4 sequence (whole entry): T3 sequence (P29275 whole entry)
Method in brief: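 Purchased membranes of HEK cells expressing human A2A ([3H]MSX-2) or human A2B ([3H]PSB-603). A single high compound concentration is screened first; for potent compounds, full inhibition curves spanning 3 orders of magnitude. At least three independent experiments.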

Compound	inhibition
Cn1c(=O)c2c(nc3n2CCCCN3Cc2ccc(F)c(Br)c2)n(C)c1=O	43%
Cn1c(=O)c2c(nc3n2CCCCN3Cc2cccc(Br)c2)n(C)c1=O	41%
Cn1c(=O)c2c(nc3n2CCCCN3Cc2ccc(Cl)cc2Cl)n(C)c1=O	5%
Cn1c(=O)c2c(nc3n2CCCCN3Cc2ccc(Cl)cc2)n(C)c1=O	13%
COc1ccccc1CN1CCCCn2c1nc1c2c(=O)n(C)c(=O)n1C	16%
Cn1c(=O)c2c(nc3n2CCN3Cc2ccccc2Br)n(C)c1=O	21%
Cn1c(=O)c2c(nc3n2CCCCN3Cc2ccccc2Br)n(C)c1=O	43%

molecular target: T5, Adenosine receptor A3 (Homo sapiens, UniProt P0DMS8); experiment: Displacement of [3H]PSB11 from recombinant human adenosine A3 receptor expressed in CHO cells; format: cell-based; conditions: not given
T5 sequence (P0DMS8 whole entry): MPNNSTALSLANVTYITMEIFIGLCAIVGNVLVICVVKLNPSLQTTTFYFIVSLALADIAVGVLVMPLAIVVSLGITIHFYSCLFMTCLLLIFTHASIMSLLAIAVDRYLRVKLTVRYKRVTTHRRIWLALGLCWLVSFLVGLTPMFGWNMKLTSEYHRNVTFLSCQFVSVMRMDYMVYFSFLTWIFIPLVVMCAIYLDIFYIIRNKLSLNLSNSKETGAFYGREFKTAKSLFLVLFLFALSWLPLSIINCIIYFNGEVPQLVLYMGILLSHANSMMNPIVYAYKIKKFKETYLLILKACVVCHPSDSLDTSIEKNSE

Compound	Ki
Cn1c(=O)c2c(nc3n2CCCCN3Cc2ccc(F)c(Br)c2)n(C)c1=O	> 1000 nM
Cn1c(=O)c2c(nc3n2CCCCN3Cc2cccc(Br)c2)n(C)c1=O	> 1000 nM
Cn1c(=O)c2c(nc3n2CCCCN3Cc2ccc(Cl)cc2Cl)n(C)c1=O	> 1000 nM
Cn1c(=O)c2c(nc3n2CCCCN3Cc2ccc(Cl)cc2)n(C)c1=O	> 1000 nM
COc1ccccc1CN1CCCCn2c1nc1c2c(=O)n(C)c(=O)n1C	> 1000 nM
Cn1c(=O)c2c(nc3n2CCN3Cc2ccccc2Br)n(C)c1=O	> 1000 nM
Cn1c(=O)c2c(nc3n2CCCCN3Cc2ccccc2Br)n(C)c1=O	> 1000 nM

molecular target: T6, Adenosine receptor A3 (Homo sapiens) (UniProt P0DMS8); experiment: Displacement of [3H]PSB11 from recombinant human adenosine A3 receptor expressed in CHO cells at 1 uM relative to control; format: cell-based; conditions: not given; method in brief: as §1
T6 sequence (whole entry): T5 sequence (P0DMS8 whole entry)

Compound	inhibition
Cn1c(=O)c2c(nc3n2CCCCN3Cc2ccc(F)c(Br)c2)n(C)c1=O	20%
Cn1c(=O)c2c(nc3n2CCCCN3Cc2cccc(Br)c2)n(C)c1=O	26%
Cn1c(=O)c2c(nc3n2CCCCN3Cc2ccc(Cl)cc2Cl)n(C)c1=O	31%
Cn1c(=O)c2c(nc3n2CCCCN3Cc2ccc(Cl)cc2)n(C)c1=O	10%
COc1ccccc1CN1CCCCn2c1nc1c2c(=O)n(C)c(=O)n1C	19%
Cn1c(=O)c2c(nc3n2CCN3Cc2ccccc2Br)n(C)c1=O	37%
Cn1c(=O)c2c(nc3n2CCCCN3Cc2ccccc2Br)n(C)c1=O	42%

molecular target: T7, Amine oxidase [flavin-containing] A (Homo sapiens, UniProt P21397); experiment: Inhibition of recombinant human MAOA expressed in baculovirus infected BTI insect cells using p-tyramine as substrate preincubated for 30 mins followed by substrate addition and measured over 45 mins by horseradish peroxidase-Amplex Red-coupled fluorometric assay; conditions: not given
T7 sequence (P21397 whole entry): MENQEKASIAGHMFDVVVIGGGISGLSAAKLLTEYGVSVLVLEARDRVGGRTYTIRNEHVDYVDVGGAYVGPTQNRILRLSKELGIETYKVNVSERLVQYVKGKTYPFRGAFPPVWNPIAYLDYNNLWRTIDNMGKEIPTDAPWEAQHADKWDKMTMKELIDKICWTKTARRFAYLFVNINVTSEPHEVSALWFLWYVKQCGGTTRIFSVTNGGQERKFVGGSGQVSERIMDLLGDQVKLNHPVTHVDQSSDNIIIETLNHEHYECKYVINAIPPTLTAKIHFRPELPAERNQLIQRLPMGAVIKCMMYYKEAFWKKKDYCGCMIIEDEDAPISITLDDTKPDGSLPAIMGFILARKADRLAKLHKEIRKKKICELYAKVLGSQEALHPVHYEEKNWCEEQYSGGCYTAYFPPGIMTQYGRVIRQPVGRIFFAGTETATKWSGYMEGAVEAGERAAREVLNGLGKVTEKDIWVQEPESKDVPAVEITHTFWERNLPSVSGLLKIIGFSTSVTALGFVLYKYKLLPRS
Method in brief: (§2)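 Human recombinant MAO-A or MAO-B enzyme. Activity detected fluorometrically with the Amplex Red monoamine oxidase assay.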

Compound	IC50
Cn1c(=O)c2c(nc3n2CCCCN3Cc2ccc(F)c(Br)c2)n(C)c1=O	> 1000 nM
Cn1c(=O)c2c(nc3n2CCCCN3Cc2cccc(Br)c2)n(C)c1=O	> 1000 nM
Cn1c(=O)c2c(nc3n2CCCCN3Cc2ccc(Cl)cc2Cl)n(C)c1=O	> 1000 nM
Cn1c(=O)c2c(nc3n2CCCCN3Cc2ccc(Cl)cc2)n(C)c1=O	> 1000 nM
COc1ccccc1CN1CCCCn2c1nc1c2c(=O)n(C)c(=O)n1C	> 1000 nM
Cn1c(=O)c2c(nc3n2CCN3Cc2ccccc2Br)n(C)c1=O	> 1000 nM
Cn1c(=O)c2c(nc3n2CCCCN3Cc2ccccc2Br)n(C)c1=O	> 1000 nM

molecular target: T8, Amine oxidase [flavin-containing] B (Homo sapiens, UniProt P27338); experiment: Inhibition of recombinant human MAOB expressed in baculovirus infected BTI insect cells using p-tyramine as substrate preincubated for 30 mins followed by substrate addition and measured over 45 mins by horseradish peroxidase-Amplex Red-coupled fluorometric assay; conditions: not given; method in brief: as §2
T8 sequence (P27338 whole entry): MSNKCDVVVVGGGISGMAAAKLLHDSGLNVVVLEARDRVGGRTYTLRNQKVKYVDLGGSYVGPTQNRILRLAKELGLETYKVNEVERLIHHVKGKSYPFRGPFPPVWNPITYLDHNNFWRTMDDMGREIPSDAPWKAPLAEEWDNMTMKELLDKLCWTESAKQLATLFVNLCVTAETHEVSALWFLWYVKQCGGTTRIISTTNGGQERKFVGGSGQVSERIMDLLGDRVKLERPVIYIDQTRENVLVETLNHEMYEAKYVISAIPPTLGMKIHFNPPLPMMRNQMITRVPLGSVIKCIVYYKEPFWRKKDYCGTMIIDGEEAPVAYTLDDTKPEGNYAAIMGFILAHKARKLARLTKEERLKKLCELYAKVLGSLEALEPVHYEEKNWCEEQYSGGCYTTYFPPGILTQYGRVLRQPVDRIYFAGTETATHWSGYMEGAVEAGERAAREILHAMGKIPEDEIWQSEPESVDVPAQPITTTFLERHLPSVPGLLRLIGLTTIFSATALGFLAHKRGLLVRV

Compound	IC50
Cn1c(=O)c2c(nc3n2CCCCN3Cc2ccc(F)c(Br)c2)n(C)c1=O	171 nM
Cn1c(=O)c2c(nc3n2CCCCN3Cc2cccc(Br)c2)n(C)c1=O	371 nM
Cn1c(=O)c2c(nc3n2CCCCN3Cc2ccc(Cl)cc2Cl)n(C)c1=O	282 nM
Cn1c(=O)c2c(nc3n2CCCCN3Cc2ccc(Cl)cc2)n(C)c1=O	364 nM
COc1ccccc1CN1CCCCn2c1nc1c2c(=O)n(C)c(=O)n1C	1920 nM
Cn1c(=O)c2c(nc3n2CCN3Cc2ccccc2Br)n(C)c1=O	991 nM
Cn1c(=O)c2c(nc3n2CCCCN3Cc2ccccc2Br)n(C)c1=O	275 nM

molecular target: T7, Amine oxidase [flavin-containing] A; experiment: Inhibition of recombinant human MAOA expressed in baculovirus infected BTI insect cells at 1 to 100 uM using p-tyramine as substrate preincubated for 30 mins followed by substrate addition and measured over 45 mins by horseradish peroxidase-Amplex Red-coupled fluorometric assay relative to control; conditions: 0.75 h; method in brief: as §2

Compound	inhibition (INH)
Cn1c(=O)c2c(nc3n2CCCCN3Cc2ccc(F)c(Br)c2)n(C)c1=O	-6%
Cn1c(=O)c2c(nc3n2CCCCN3Cc2cccc(Br)c2)n(C)c1=O	6%
Cn1c(=O)c2c(nc3n2CCCCN3Cc2ccc(Cl)cc2Cl)n(C)c1=O	-2%
Cn1c(=O)c2c(nc3n2CCCCN3Cc2ccc(Cl)cc2)n(C)c1=O	6%
COc1ccccc1CN1CCCCn2c1nc1c2c(=O)n(C)c(=O)n1C	2%
Cn1c(=O)c2c(nc3n2CCN3Cc2ccccc2Br)n(C)c1=O	13%
Cn1c(=O)c2c(nc3n2CCCCN3Cc2ccccc2Br)n(C)c1=O	3%
